Assay results as given in PubChem BioAssay AID743256 (The Scripps Research Institute Molecular Screening Center, 2014).
Out of some 2,900 compounds screened, about 1,300 (45%) were called active.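 How the source made its calls: active means mean inhibition over the triplicate runs exceeds the activity threshold set in the earlier primary screen (cut at about 20% in these data); inactive means the rest.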 So high a share suggests a set chosen from earlier hits. Only a sample is shown.

These compounds were tested against Disintegrin and metalloproteinase domain-containing protein 10 (Homo sapiens) (UniProt O14672) (assay: blockers of ADAM10 peptide cleavage – biochemical, FRET, human ADAM10, counter-screen for ADAM17 exosite inhibitor project (AID 743256;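 further: 0% = DMSO wells and 100% = marimastat wells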)). Conditions: recombinant ADAM10, EDANS/DABCYL FRET peptide cleavage, 3 h; at 6.95 µM; hits give high values.
Disintegrin and metalloproteinase domain-containing protein 10 (Homo sapiens), sequence (O14672 214-748 limits assumed): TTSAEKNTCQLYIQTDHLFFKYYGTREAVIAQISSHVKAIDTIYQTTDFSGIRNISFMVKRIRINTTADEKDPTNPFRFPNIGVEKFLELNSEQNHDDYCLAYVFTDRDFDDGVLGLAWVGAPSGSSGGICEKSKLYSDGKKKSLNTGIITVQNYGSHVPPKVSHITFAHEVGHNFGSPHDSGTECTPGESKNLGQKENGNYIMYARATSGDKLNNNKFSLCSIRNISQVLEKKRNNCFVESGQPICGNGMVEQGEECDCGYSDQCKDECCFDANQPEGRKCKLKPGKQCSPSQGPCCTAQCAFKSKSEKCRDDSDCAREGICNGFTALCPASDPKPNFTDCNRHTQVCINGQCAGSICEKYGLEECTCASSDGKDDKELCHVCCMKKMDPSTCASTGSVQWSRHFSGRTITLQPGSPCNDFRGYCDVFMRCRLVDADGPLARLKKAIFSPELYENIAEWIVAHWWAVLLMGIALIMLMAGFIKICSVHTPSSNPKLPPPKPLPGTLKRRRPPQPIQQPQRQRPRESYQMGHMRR
Outline: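 System: ADAM10; Buffer or medium: HEPES/Brij buffer, pH 7.5; Also added: DM2 FRET peptide substrate; Compound dosing: single nominal concentration per compound; Times: 30 min plus 3 h, 25 °C; Detection: EDANS fluorescence, excitation 359 nm, emission 460 nm; Read-out basis: percent inhibition scaled between DMSO and marimastat control wells; Benchmarks: marimastat and DMSO wells.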

Compound	inhibition
Cc1ccc(OCc2nnc(SC/C=C/c3ccccc3)n2Cc2ccco2)cc1	18.7% (inactive)
Cc1ccc(-c2n[nH]c(=S)n2/N=C/c2cc3c(cc2[N+](=O)[O-])OCO3)cc1	4.16% (inactive)
O=C(NCc1ccccc1)C1=C[C@@H](c2ccc(C(F)(F)F)cc2)C[C@@H](OCc2ccc(CO)cc2)O1	44.5% (active)
Cn1nc(C(F)(F)F)c(C(=O)Nc2cccc(C(F)(F)F)c2)c1SCc1ccc(Cl)cc1	37.8% (active)
CN(C)S(=O)(=O)c1cccc(NC(=O)COC(=O)C2(c3ccccc3F)CCCC2)c1	28% (active)
O=C(COC(=O)CCCSc1nc2ccccc2[nH]1)Nc1ccc(Oc2ccccc2)cc1	39.3% (active)
Cc1ccc(NC(=S)NNC(=O)CSc2nnc(SCc3ccccc3Cl)s2)cc1	37.1% (active)
CN(C)c1ccc(NC(=O)NC2CCCCN(Cc3ccc(Cl)cc3)C2=O)cc1 (centres undefined)	1.4% (inactive)
C=CCOc1ccccc1/C=N/NC(=O)Cc1ccccc1	-0.63% (inactive)
Cc1ccc(/C=N/NC(=O)CSc2nc3ccccc3o2)cc1	5.15% (inactive)
Cc1ccc(-c2nnc(SCC(=O)Nc3ccc(Oc4ccccc4)cc3)n2Cc2ccco2)cc1	30.9% (active)
COc1ccc(CN(C)C(=O)CC(c2ccccc2)c2ccccc2)cc1	7.1% (inactive)
Cc1ccc(C)c(NC(=S)NNC(=S)Nc2ccc(C(C)C)cc2)c1	32.5% (active)
Cc1ccc(S(=O)(=O)NCCSc2ccccc2)cc1[N+](=O)[O-]	6.91% (inactive)
Cc1ccc(Cn2nnc3c(=O)[nH]c(C4CCN(S(=O)(=O)/C=C/c5ccccc5)CC4)nc32)cc1	41.6% (active)
CCOc1ccccc1C1CC(c2cccc(NS(C)(=O)=O)c2)=NN1C(=O)c1ccccc1 (centres undefined)	-1.35% (inactive)
O=C(CSc1nc(-c2ccccc2)cs1)Nc1cccc([N+](=O)[O-])c1	24.3% (active)

Compound	inhibition
C#CCN(C[C@H]1[C@H](OC(=O)NC2CCCC2)[C@H](OC(=O)NC2CCCC2)C[C@H]2C(=O)N(c3ccccc3)C(=O)[C@@H]12)S(=O)(=O)c1ccc(C)cc1	19.1% (inactive)
CC(C)N(C(=O)[C@H]1C[C@H](CC(=O)NC(C)(C)C)C(=O)N2CCc3c([nH]c4ccc(Cl)cc34)[C@]12C)C(C)C	15.5% (inactive)
CC(C)(C)OC(=O)CNC(=O)c1[nH]cnc1C(=O)N[C@@H](Cc1ccccc1)C(=O)OCc1ccccc1	42.9% (active)
COc1ccc(C(=O)NN2C(=O)C3C(c4ccccc4)C=CC(c4ccccc4)C3C2=O)cc1 (centres undefined)	25.6% (active)
Cc1ccccc1C(=O)Nc1ccccc1Sc1ccccc1	10.7% (inactive)
COc1ccccc1C(=O)NCC(=O)OCC(=O)NNC(=O)c1ccc(Br)cc1	3.18% (inactive)
COc1cc(/C=N/n2c(C)n[nH]c2=S)ccc1OCc1ccccc1	-1.14% (inactive)
CC1(C)C=Cc2c(ccc3c2OC[C@@H](c2ccc(O)cc2O)C3)O1	24.2% (active)
N#C/C(=C/c1ccc(N2CCCCC2)o1)C(=O)NCCc1c[nH]c2ccccc12	23.4% (active)
COC(=O)c1c(C)[nH]c(C(=O)/C=C/c2ccc(Cl)cc2)c1C	-38.4% (inactive)
CCOc1ccc(-n2c(SCC(=O)Nc3cc(C)c(NC(=O)c4ccccc4)cc3OC)nnc2-c2cccs2)cc1	8.96% (inactive)
CC1(Cc2cccc(C#N)c2)C(=O)Nc2ccc(-c3cccc(C(F)(F)F)c3)cc21 (centres undefined)	36.6% (active)
CCCn1nc(C(=O)NNC(=O)CSCC(=O)Nc2cc(C)on2)c2ccccc2c1=O	-0.39% (inactive)
N/C(Cc1ccc([N+](=O)[O-])cc1)=N\OC(=O)COc1ccc2ccccc2c1	11.5% (inactive)
COc1ccc(-c2cc(C3CCN(c4ncccc4[N+](=O)[O-])CC3)[nH]n2)cc1	27.1% (active)
CC(=O)Nc1ccc(S(=O)(=O)Oc2ccc(Br)cc2C(=S)N2CCOCC2)cc1	13.5% (inactive)
COc1ccc(-c2ccc(CN3C(CC(C)C)C(=O)N(Cc4cn(CC5CCCCC5)nn4)CCS3(=O)=O)cc2)cc1 (centres undefined)	26.9% (active)
